The source of these data is ChEMBL document CHEMBL3751842, “Novel triazolothiadiazines act as potent anticancer agents in liver cancer cells through Akt and ASK-1 proteins” (Bioorg Med Chem, 2016).

Molecules are shown by their SMILES. Active and inactive are the calls of the source. The calls are words filed in the database; no cut-off is given here.

Experiment [1] has as its system Mahlavu. Kind of experiment: Induction of apoptosis in human Mahlavu cells assessed as PARP cleavage after 24 to 48 hrs by Western blot analysis. It is filed as functional, cell-based. The method, boiled down: (§1)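 Cells were exposed to compound or DMSO control for 24 or 48 h. Lysates were loaded at […] protein per lane and immunoblotted with antibodies diluted 1:100 to 1:500 in 5% BSA-TBS-T. Targets were p-Akt (Ser473), Akt, p-GSK3-α/β (Ser21/9), GSK3-α/β, SAPK/JNK, p-SAPK/JNK (Thr183/Tyr185), PARP, p-β-catenin, β-catenin, cyclin D1, p-ASK1 (S83) and p-ASK1 (S966). Actin served as the loading control.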

Experiment [2] has as its target Glycogen synthase kinase-3 beta (Homo sapiens) (UniProt P49841). Nature of the experiment: Inhibition of GSK3beta phosphorylation in human Mahlavu cells after 24 to 48 hrs by Western blot analysis. It is filed as cell-based. In short, it runs like this: as §1
On the technique in general: A western blot detects proteins with antibodies after separation by electrophoresis.

A short description of experiment [3]: Cytotoxicity against human FOCUS cells assessed as growth inhibition after 72 hrs by sulforhodamine B assay. Format: functional, cell-based. The settings on record: Homo sapiens, FOCUS, 72 h; read-out: IC50. In short, it runs like this: (§2)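 Cells were grown at 37°C, 5% CO2 in DMEM with 10% FBS. They were seeded at 1000–3000 cells/well, grown 24 h, then exposed to compound at 2.5–40 µM for 72 h. Cells were fixed in 10% TCA for 1 h at 4°C, stained with 0.4% SRB in 1% acetic acid for 10 min, and the dye solubilized in 10 mM Tris. Absorbance was read at 515 nm; runs were in triplicate; IC50 was calculated, with fits of R2 0.8–1 accepted.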

Experiment [4] concerns the target RAC-alpha serine/threonine-protein kinase (Homo sapiens) (UniProt P31749). Kind of experiment: Inhibition of Akt phosphorylation in human Mahlavu cells after 24 to 48 hrs by Western blot analysis. Format: cell-based. In short, it runs like this:
as §1

Experiment [5] deals with T1, Mitogen-activated protein kinase kinase kinase 5 (Homo sapiens) (UniProt Q99683).
T1 sequence (whole entry): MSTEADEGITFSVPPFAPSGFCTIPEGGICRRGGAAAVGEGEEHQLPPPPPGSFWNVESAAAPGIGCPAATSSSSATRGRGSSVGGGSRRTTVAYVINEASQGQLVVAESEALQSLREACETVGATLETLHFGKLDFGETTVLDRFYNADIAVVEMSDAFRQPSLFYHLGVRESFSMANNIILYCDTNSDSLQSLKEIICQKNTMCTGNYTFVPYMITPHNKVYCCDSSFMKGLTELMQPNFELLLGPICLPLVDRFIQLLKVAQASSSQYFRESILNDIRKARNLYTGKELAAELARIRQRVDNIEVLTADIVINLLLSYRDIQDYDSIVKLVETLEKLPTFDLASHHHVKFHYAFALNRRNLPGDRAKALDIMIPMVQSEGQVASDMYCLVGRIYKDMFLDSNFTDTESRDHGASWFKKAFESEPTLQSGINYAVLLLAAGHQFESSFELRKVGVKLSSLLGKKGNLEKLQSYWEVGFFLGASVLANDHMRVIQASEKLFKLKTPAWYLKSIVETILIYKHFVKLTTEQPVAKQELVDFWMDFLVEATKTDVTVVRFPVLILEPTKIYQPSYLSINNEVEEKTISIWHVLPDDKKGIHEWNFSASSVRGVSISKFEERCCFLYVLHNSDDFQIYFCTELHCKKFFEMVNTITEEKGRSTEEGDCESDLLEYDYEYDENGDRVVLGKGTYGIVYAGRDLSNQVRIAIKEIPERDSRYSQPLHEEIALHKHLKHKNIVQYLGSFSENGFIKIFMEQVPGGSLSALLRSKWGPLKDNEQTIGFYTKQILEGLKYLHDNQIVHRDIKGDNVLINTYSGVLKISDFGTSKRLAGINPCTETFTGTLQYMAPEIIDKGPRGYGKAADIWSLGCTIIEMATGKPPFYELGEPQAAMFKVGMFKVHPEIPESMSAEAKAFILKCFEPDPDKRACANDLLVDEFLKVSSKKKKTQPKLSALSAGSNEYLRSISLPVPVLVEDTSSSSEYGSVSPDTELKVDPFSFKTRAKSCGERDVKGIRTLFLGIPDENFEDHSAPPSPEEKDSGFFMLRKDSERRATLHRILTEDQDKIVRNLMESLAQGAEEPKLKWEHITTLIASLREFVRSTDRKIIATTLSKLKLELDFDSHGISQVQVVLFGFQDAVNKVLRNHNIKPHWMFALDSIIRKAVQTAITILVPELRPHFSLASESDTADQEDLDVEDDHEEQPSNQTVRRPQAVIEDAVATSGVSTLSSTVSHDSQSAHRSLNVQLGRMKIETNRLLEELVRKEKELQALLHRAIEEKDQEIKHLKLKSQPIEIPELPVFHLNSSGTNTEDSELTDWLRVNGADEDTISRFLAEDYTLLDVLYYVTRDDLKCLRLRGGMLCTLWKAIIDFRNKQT
Nature of the experiment: Activation of ASK1 in human HuH7 cells assessed as Ser83 phosphorylation after 24 to 48 hrs by Western blot analysis. As to conditions: Huh-7. It is filed as cell-based. The method, boiled down:
as §1

Experiment [6] in a line: Cytotoxicity against human Hep3B cells assessed as growth inhibition after 72 hrs by sulforhodamine B assay. It is filed as functional, cell-based, Hep 3B2. The settings on record: Homo sapiens, Hep3B, 72 h; read-out: IC50. In short, it runs like this:
as §2
(In general: The SRB assay estimates cell density from bound dye.)

In experiment [7] the target is T2, Catenin beta-1 (Homo sapiens) (UniProt P35222).
T2 sequence (whole entry): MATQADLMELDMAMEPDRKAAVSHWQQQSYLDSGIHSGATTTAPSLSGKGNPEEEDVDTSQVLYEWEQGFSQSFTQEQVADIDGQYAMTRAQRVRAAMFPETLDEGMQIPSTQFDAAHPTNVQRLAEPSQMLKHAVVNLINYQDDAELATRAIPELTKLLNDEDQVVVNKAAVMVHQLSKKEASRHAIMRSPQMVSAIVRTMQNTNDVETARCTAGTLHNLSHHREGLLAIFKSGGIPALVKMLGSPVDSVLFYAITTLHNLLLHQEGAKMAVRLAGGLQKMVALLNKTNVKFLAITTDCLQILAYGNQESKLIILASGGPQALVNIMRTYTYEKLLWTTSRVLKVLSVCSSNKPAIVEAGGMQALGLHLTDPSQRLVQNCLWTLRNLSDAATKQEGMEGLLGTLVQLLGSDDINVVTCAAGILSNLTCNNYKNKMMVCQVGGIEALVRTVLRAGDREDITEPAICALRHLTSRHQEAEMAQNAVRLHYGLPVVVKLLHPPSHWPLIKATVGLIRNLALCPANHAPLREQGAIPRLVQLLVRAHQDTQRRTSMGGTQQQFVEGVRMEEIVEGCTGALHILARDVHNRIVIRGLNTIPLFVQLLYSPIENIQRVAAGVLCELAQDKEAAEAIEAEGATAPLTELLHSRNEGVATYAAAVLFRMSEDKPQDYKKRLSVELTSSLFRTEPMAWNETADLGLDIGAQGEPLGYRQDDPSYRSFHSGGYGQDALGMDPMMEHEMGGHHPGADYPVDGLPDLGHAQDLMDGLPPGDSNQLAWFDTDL
Nature of the experiment: Induction of beta-catenin phosphorylation in human HuH7 cells after 24 to 48 hrs by Western blot analysis. Format: cell-based. The settings on record: Huh-7. The method, boiled down: as §1

The subject of experiment [8] is Mahlavu. Kind of experiment: Induction of apoptosis in human Mahlavu cells assessed as decrease in cyclin D1 level after 24 to 48 hrs by Western blot analysis. Format: functional, cell-based. In short, it runs like this:
as §1

Chain of RAC-alpha serine/threonine-protein kinase (Homo sapiens) (P31749 whole entry): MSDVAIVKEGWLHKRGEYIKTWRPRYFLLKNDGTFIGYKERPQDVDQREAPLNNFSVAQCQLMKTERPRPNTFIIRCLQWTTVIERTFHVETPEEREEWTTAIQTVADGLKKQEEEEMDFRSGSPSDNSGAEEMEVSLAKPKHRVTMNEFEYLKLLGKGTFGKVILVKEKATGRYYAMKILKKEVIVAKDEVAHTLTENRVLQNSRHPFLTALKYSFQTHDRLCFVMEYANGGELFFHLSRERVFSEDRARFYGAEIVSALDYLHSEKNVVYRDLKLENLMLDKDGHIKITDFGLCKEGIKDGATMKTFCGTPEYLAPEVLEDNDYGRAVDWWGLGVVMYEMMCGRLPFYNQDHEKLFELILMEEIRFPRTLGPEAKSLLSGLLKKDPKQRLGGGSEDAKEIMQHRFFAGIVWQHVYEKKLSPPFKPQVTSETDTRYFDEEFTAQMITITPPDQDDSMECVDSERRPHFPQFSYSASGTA
Chain of Glycogen synthase kinase-3 beta (Homo sapiens) (P49841 whole entry, looked up): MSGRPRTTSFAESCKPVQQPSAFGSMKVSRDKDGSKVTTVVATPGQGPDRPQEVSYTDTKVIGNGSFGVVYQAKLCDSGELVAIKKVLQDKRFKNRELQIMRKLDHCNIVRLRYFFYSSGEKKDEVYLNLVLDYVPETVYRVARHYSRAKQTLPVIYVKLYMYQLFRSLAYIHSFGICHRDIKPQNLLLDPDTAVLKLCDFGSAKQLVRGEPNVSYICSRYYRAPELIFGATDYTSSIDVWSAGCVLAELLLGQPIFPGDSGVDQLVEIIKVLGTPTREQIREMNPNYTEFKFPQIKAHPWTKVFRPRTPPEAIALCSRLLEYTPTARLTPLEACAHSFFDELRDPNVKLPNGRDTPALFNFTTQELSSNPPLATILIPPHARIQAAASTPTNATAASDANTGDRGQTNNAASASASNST

`COc1ccc(C2=Nn3c(nnc3C(C)c3ccc(CC(C)C)cc3)SC2)cc1` (stereo unspecified): the outcome (with Mahlavu [1]; in experiment [5]; in experiment [7]; in the experiment on Mahlavu [8]) was Active. Moreover, the inhibition entry in experiment [2] and in experiment [4] was “Active” each time. Moreover, the IC50 worked out at 2.4 µM in experiment [3] and 6.5 µM in experiment [6].

Take `Cc1ccc(C2=Nn3c(nnc3C(C)c3ccc(CC(C)C)cc3)SC2)cc1` (stereo unspecified): the result (in the experiment on Mahlavu [1]; in experiment [5]; in experiment [7]; with Mahlavu [8]) was Active. Besides, the inhibition entry in experiment [2] and in experiment [4] was “Active” each time. Moreover, the IC50 in experiment [3] is 6.8 µM; in experiment [6] it was 5.3 µM.

What is called IC50 is the point on the concentration scale where inhibition reaches its midpoint.
